IDH1 mut inh = inhibitors of human IDH1 R132H; IDH1 R132H reductase, diaphorase/resazurin fluorescence, 60 min; inhibition, % at 10 µM; actives 0.18% (n = 70,000); in the data active = inhibition above about 34%; inconclusive = no clear call, values can overlap the other calls; inactive = below about 11%
KDM4C inh = blocks human GASC-1 (KDM4C) demethylase activity | Q9H3R0 | GST-KDM4C 2-372, H3K9me3 peptide, LANCE TR-FRET | inhibition, % at 12.5 µM | actives 0.15% (n = 96,000) | AID 720574;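 active = mean replicate inhibition above about 25%, with at least 55% of replicates also reaching it, limit read from the data, passing the limit was not always enough; inconclusive = only one of those two conditions met; inactive = neither condition met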
Target sequence (Q9H3R0 2-372 limits assumed): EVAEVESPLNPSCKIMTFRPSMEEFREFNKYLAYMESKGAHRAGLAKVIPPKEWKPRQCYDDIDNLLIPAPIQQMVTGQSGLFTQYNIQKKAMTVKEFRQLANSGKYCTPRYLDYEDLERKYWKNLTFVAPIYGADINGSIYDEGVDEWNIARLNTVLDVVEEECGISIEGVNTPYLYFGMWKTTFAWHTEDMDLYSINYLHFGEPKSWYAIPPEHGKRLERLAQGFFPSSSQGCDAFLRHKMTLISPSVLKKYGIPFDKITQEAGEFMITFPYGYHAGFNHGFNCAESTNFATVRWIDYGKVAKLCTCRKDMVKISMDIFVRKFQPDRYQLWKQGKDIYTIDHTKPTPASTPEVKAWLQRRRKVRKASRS
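Material: N-terminal GST-fused human GASC-1 (KDM4C) fragment, residues 2-372. Input: 10 nM enzyme. Incubation: enzyme reaction 30 min, then detection 60 min, both room temperature. Doses: one test concentration per compound. Read-out basis: inhibition from TR-FRET ratio decrease. Detection: LANCE TR-FRET, excitation 340 nm, emissions 618 and 671 nm.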
Pf Dd2 inh = inhibitors of Plasmodium falciparum Dd2 growth; P. falciparum Dd2 growth, SYBR Green, 72 h; hits give low values; activity change, % at 10 µM; actives 2.3% (n = 94,000); AID 1159554; in the data active = activity change below about -80%; inconclusive = no clear call, values can overlap the other calls
T cruzi growth-1 = T. cruzi proliferation inhibition. T. cruzi beta-gal in NIH3T3, GalScreen luminescence, 90 h. inhibition, % at 8.34 µM. actives 5.9% (n = 77,000). AID 624255;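 active = mean inhibition above about 93%, with at least 55% of replicates each passing it, limit read from the data, passing the limit was not always enough; inconclusive = only one of those two conditions holds; inactive = neither condition holds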
T cruzi growth-2 = inhibitors of T. cruzi proliferation | shares compounds with T cruzi growth-1 | T. cruzi beta-gal in NIH3T3, GalScreen luminescence, 90 h | inhibition, % at 8.35 µM | actives 72% (n = 5,600) | AID 651739;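 active = mean replicate inhibition above about 95% and at least 55% of replicates individually reaching it, limit read from the data; inconclusive = only one of the two criteria is met; inactive = neither criterion is met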
T cruzi growth-3 = Trypanosoma cruzi proliferation inhibition; shares compounds with T cruzi growth-1; T. cruzi beta-gal in NIH3T3, GalScreen luminescence, 90 h; inhibition, % at 2.09 µM; actives 21% (n = 5,600); AID 651740;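 active = mean inhibition above about 95%, with at least 55% of replicates also reaching it, limit read from the data; inconclusive = meets just one of the two conditions; inactive = meets neither condition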
NIH3T3 tox = NIH/3T3 (mouse) viability loss. NIH/3T3 viability, CellTiter-Glo ATP luminescence, 90 h. AID 651742. shares compounds with T cruzi growth-1. cytotoxicity (signal decrease), % at 8.35 µM. actives 14% (n = 5,600);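 active = mean signal decrease across replicates above about 35% based on untreated-well scatter, with enough replicates individually passing, limit read from the data; inconclusive = no rule stated though some were filed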
NIH3T3 tox 2 = NIH/3T3 (mouse) viability loss; shares compounds with T cruzi growth-1; NIH/3T3 viability, CellTiter-Glo ATP luminescence, 90 h; inhibition, % at 24.9 µM; actives 56% (n = 5,600); AID 651744;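 active = mean loss of cell viability signal at or above a set limit, and enough replicates individually reaching it; inconclusive = meets only the mean limit or only the replicate share; inactive = meets neither condition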
Numbers stand for hits; ! = not confirmed by another sample. Most compounds without a hit are left out; they make up all but 5.8% or so of the library.

`Cc1cccc(-c2ccc([C@@H]3[C@@H](CO)N4CCCCN(Cc5cncnc5)C[C@@H]34)cc2)c1` gave KDM4C inh inactive, Pf Dd2 inh inactive and T cruzi growth-1 inactive.
`COc1ccc2c3c([nH]c2c1)[C@H](CO)N(C(=O)CN(C)C)CC31CN(CC2CCOCC2)C1` gave KDM4C inh inactive and Pf Dd2 inh inactive.
For COCC#Cc1ccc([C@H]2[C@@H](CO)N3CCCCN(C(=O)CN(C)C)C[C@@H]23)cc1 the results were KDM4C inh inactive, Pf Dd2 inh inactive and T cruzi growth-1 inactive.
For COc1cccc(C#Cc2ccc([C@H]3[C@@H](C#N)N(C(=O)c4ccccn4)[C@@H]3CO)cc2)c1 the results were KDM4C inh inactive, Pf Dd2 inh inactive and T cruzi growth-1 inactive.
C[C@@H]1CN([C@@H](C)CO)S(=O)(=O)c2ccc(C#Cc3ccccc3)cc2O[C@H]1CN(C)S(=O)(=O)c1ccccc1F was read as IDH1 mut inh inactive, KDM4C inh inactive, Pf Dd2 inh inconclusive, T cruzi growth-1 124.5, T cruzi growth-2 109.0, T cruzi growth-3 inactive, NIH3T3 tox 40.7 and NIH3T3 tox 2 46.6.
For COc1ccccc1-c1ccc2c(c1)O[C@H](CN(C)S(=O)(=O)c1ccccc1)[C@@H](C)CN([C@@H](C)CO)S2(=O)=O the results were Pf Dd2 inh inactive, T cruzi growth-1 92.9, T cruzi growth-2 95.1, T cruzi growth-3 inactive, NIH3T3 tox 35.8 and NIH3T3 tox 2 46.5.
C[C@@H]1CN([C@@H](C)CO)C(=O)c2cc(NS(=O)(=O)c3ccc(Cl)cc3)ccc2O[C@@H]1CN(C)Cc1ccc(C(=O)Nc2ccccc2N)cc1 was read as KDM4C inh inactive, Pf Dd2 inh inconclusive, T cruzi growth-1 106, T cruzi growth-2 108, T cruzi growth-3 inactive, NIH3T3 tox inactive and NIH3T3 tox 2 62.
`Cn1cnc(S(=O)(=O)N2CCCCN3[C@H](C2)[C@@H](c2ccc(-c4ccccc4)cc2)[C@@H]3CO)c1` gave KDM4C inh inactive, Pf Dd2 inh inactive, T cruzi growth-1 106, T cruzi growth-2 99, T cruzi growth-3 inactive, NIH3T3 tox inactive and NIH3T3 tox 2 inactive.
C[C@@H]1CCCCO[C@@H](CN(C)C(=O)Nc2cccc3ccccc23)[C@H](C)CN([C@@H](C)CO)C(=O)c2cc(NS(C)(=O)=O)ccc2O1 was read as KDM4C inh inactive, Pf Dd2 inh inactive, T cruzi growth-1 116, T cruzi growth-2 inactive, T cruzi growth-3 inactive, NIH3T3 tox inactive and NIH3T3 tox 2 inactive.
`CO[C@H]1CN(C)C(=O)c2ccc(NC(=O)Nc3c(C)noc3C)cc2OC[C@@H](C)N(C)C[C@@H]1C` gave IDH1 mut inh inactive, KDM4C inh inactive, Pf Dd2 inh inactive and T cruzi growth-1 inactive.
COc1ccccc1-c1ccc2c(c1)O[C@@H](CN(C)S(=O)(=O)c1ccc(C)cc1)[C@@H](C)CN([C@H](C)CO)S2(=O)=O was read as IDH1 mut inh inactive, KDM4C inh inactive, Pf Dd2 inh inactive, T cruzi growth-1 126.3, T cruzi growth-2 102.7, T cruzi growth-3 inactive, NIH3T3 tox inactive and NIH3T3 tox 2 36.6.
Screening COc1ccc(S(=O)(=O)N(C)C[C@H]2Oc3c(NC(=O)Nc4cccc5ccccc45)cccc3C(=O)N([C@H](C)CO)C[C@H]2C)cc1 returned IDH1 mut inh inactive, KDM4C inh inactive, Pf Dd2 inh -83, T cruzi growth-1 128, T cruzi growth-2 inactive, T cruzi growth-3 inactive, NIH3T3 tox inactive and NIH3T3 tox 2 29.
`COc1ccc(C#Cc2ccc3c(c2)[C@@H]2[C@@H](CCN2C(=O)c2cccc(F)c2)[C@@H](CO)N3)cc1` gave KDM4C inh inactive, Pf Dd2 inh inactive, T cruzi growth-1 102.2, T cruzi growth-2 108.1, T cruzi growth-3 inactive, NIH3T3 tox inactive and NIH3T3 tox 2 25.8.
CCCC#Cc1ccc([C@H]2[C@H](C#N)N(C(=O)C3CCC3)[C@H]2CO)cc1 was read as KDM4C inh inactive, Pf Dd2 inh inactive and T cruzi growth-1 inactive.
Screening O=C(NCCCn1ccnc1)c1ccccc1I returned IDH1 mut inh inactive.
Screening CCc1csc(N2[C@@H](C#N)[C@@H](c3ccc(-c4ccc(F)cc4)cc3)[C@@H]2CO)n1 returned KDM4C inh inactive, Pf Dd2 inh inactive, T cruzi growth-1 98, T cruzi growth-2 98, T cruzi growth-3 inactive, NIH3T3 tox 49 and NIH3T3 tox 2 83.
C[C@@H]1CN([C@@H](C)CO)C(=O)c2cc(NS(=O)(=O)c3ccc(Cl)cc3)ccc2O[C@@H](C)CCCCO[C@@H]1CN(C)C(=O)Nc1cccc2ccccc12 was read as IDH1 mut inh inactive, KDM4C inh inactive, Pf Dd2 inh inactive, T cruzi growth-1 99, T cruzi growth-2 105, T cruzi growth-3 inconclusive, NIH3T3 tox inactive and NIH3T3 tox 2 inactive.
C[C@@H]1CCCCO[C@@H](CN(C)C(=O)Nc2cccc3ccccc23)[C@H](C)CN([C@@H](C)CO)C(=O)c2cc(NC(=O)Nc3ccccc3)ccc2O1 was read as IDH1 mut inh inactive, KDM4C inh inactive, Pf Dd2 inh inactive and T cruzi growth-1 inactive.
O=C(NCC[C@@H]1CC[C@H](NS(=O)(=O)c2ccccc2F)[C@@H](CO)O1)c1ccc(F)cc1 was read as IDH1 mut inh inactive, KDM4C inh inactive, Pf Dd2 inh inactive, T cruzi growth-1 104, T cruzi growth-2 inactive, T cruzi growth-3 inactive, NIH3T3 tox inactive and NIH3T3 tox 2 inactive.
C[C@H](CO)N1C[C@H](C)[C@H](CN(C)C(=O)Nc2ccccc2)Oc2cc(C#Cc3ccccc3)ccc2S1(=O)=O was read as IDH1 mut inh inactive, KDM4C inh inactive, Pf Dd2 inh inactive, T cruzi growth-1 118, T cruzi growth-2 107, T cruzi growth-3 inactive, NIH3T3 tox inactive and NIH3T3 tox 2 inactive.
For N#CCCN(CCC#N)C(=O)c1cccc([N+](=O)[O-])c1 the results were IDH1 mut inh inactive.
For C[C@H](CO)N1C[C@H](C)[C@H](CN(C)Cc2ccc(-c3ccccc3)cc2)Oc2cc(C#C[C@@H](C)O)ccc2S1(=O)=O the results were IDH1 mut inh inactive, KDM4C inh inactive, Pf Dd2 inh inactive, T cruzi growth-1 103, T cruzi growth-2 96, T cruzi growth-3 115, NIH3T3 tox 52 and NIH3T3 tox 2 102.
For C[C@H]1CCCCO[C@@H](CN(C)CC2CCCCC2)[C@@H](C)CN([C@@H](C)CO)C(=O)c2cc(NC(=O)Nc3ccccc3)ccc2O1 the results were IDH1 mut inh inactive, KDM4C inh inactive, Pf Dd2 inh -83 and T cruzi growth-1 inactive.
Screening C[C@H]1CCCCO[C@H](CN(C)S(=O)(=O)c2ccccc2)[C@@H](C)CN([C@@H](C)CO)C(=O)c2cc(NS(=O)(=O)c3ccc(Cl)cc3)ccc2O1 returned KDM4C inh inactive, Pf Dd2 inh inactive, T cruzi growth-1 114, T cruzi growth-2 103, T cruzi growth-3 inactive, NIH3T3 tox inactive and NIH3T3 tox 2 inactive.
`CN1C(=O)c2cc(NS(=O)(=O)c3ccc(Cl)cc3)ccc2OC[C@@H]2O[C@H](CC(=O)N3CCc4ccccc4C3)CC[C@@H]21` gave KDM4C inh inactive, Pf Dd2 inh inactive, T cruzi growth-1 107.0, T cruzi growth-2 107.6, T cruzi growth-3 inactive, NIH3T3 tox inactive and NIH3T3 tox 2 inactive.
Screening Cc1cc(Br)cc(C)c1NC(=O)CSc1nnc(-c2cc3cc(Cl)ccc3o2)n1C returned IDH1 mut inh inactive.
`C[C@H]1CN([C@@H](C)CO)C(=O)Cc2cc(NC(=O)Nc3ccccc3)ccc2O[C@@H]1CN(C)S(=O)(=O)c1cccs1` gave IDH1 mut inh inactive, KDM4C inh inactive, Pf Dd2 inh inactive and T cruzi growth-1 inactive.
